Data taken from publication PMC3873039 (Anti-Cancer Agents in Medicinal Chemistry, 2013).

Assays:
JURKAT = assay: CellTiter-Glo luminescent cell viability assay; assay type: cell-based, human; conditions: 24 h, doses 0, 2, 10, 50, 250, 500 µM, p<0.05
Method in brief: (§1)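 Cells grown in RPMI 1640 with 10% FBS, 1.5 mM L-glutamine and penicillin/streptomycin at 37 °C, 5% CO2. Seeded at 2.5 x 10³ cells/well and exposed 24 h to ethanol-dissolved test compound (0, 2, 10, 50, 250, 500 µM) with 0.1% ethanol vehicle. ATP luminescence normalized to vehicle (100%). IC50 taken from linear regression. Lowest significant dose set by one-way ANOVA/Tukey, p<0.05. Triplicates, three independent experiments.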

MOLT-3 [1] = assay: CellTiter-Glo luminescent cell viability assay; assay type: cell-based, human; conditions: MOLT-3, 24 h, doses 0, 2, 10, 50, 250, 500 µM, p<0.05
Method in brief: as §1

THP-1 [2] = assay: CellTiter-Glo luminescent cell viability assay; assay type: cell-based, human; conditions: THP-1, 24 h, doses 0, 2, 10, 50, 250, 500 µM, p<0.05
Method in brief: as §1

K562 [3] = assay: CellTiter-Glo luminescent cell viability assay; assay type: cell-based, human; conditions: K562, 24 h, doses 0, 2, 10, 50, 250, 500 µM, p<0.05
Method in brief: as §1

KG1a [4] = assay: CellTiter-Glo luminescent cell viability assay; assay type: cell-based, human; conditions: 24 h
Method in brief: as §1

U937 [5] = assay: CellTiter-Glo luminescent cell viability assay; assay type: cell-based, human; conditions: U937, 24 h, doses 0, 2, 10, 50, 250, 500 µM, p<0.05
Method in brief: as §1

[6] = system: non-tumor cord blood (CD34+) cells; assay: CellTiter-Glo luminescent cell viability assay; assay type: cell-based; conditions: 24 h
Method in brief: as §1

CCRF-CEM [7] = assay: Cell cycle analysis, propidium iodide flow cytometry; assay type: cell-based, human; conditions: IC50 dose, 24 h, vehicle control G0/G1 = 41.9%
Method in brief: (§2)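 Seeded at 0.5 x 10^6 cells per well in 12-well plates and treated 24 h at the IC50 concentration of each test compound from CellTiter-Glo. Cells were pelleted (400 g, 5 min), PBS-washed and fixed in 80% ethanol overnight at -20 °C. Staining used 50 µg/mL PI plus RNase overnight at 4 °C.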

THP-1 [8] = assay: as above; assay type: cell-based, human; conditions: THP-1, IC50 dose, 24 h; vehicle control G0/G1 = 42.3%
Method in brief: as §2

K562 [9] = assay: as above; assay type: cell-based, human; conditions: K562, IC50 dose, 24 h; vehicle control G2/M = 13.6%
Method in brief: as §2

[10] = system: non-tumor progenitor cells (CD34+); assay: Cell cycle analysis, propidium iodide flow cytometry; assay type: cell-based; conditions: 24 h, within the IC50 ranges used to treat the leukemic cell lines
CCRF-CEM [11] = assay: NucView caspase 3 activity assay by flow cytometry; assay type: cell-based, human; conditions: 24 h
Method in brief: (§3)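 Seeded at 0.5 x 10⁶ cells/well and treated 24 h, with series of 0–50 or 0–250 µM depending on compound. Normalized to vehicle (0% apoptosis). Mean ± STD, three independent experiments in triplicate. One-way ANOVA/Tukey, p<0.05. AP50 = concentration giving 50% apoptotic cells.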

MOLT-3 [12] = assay: NucView caspase 3 activity assay by flow cytometry; assay type: cell-based, human
Method in brief: as §3

HL60 = assay: NucView caspase 3 activity assay by flow cytometry; assay type: cell-based, human
Method in brief: as §3

THP-1 [13] = assay: NucView caspase 3 activity assay by flow cytometry; assay type: cell-based, human
Method in brief: as §3

K562 [14] = assay: NucView caspase 3 activity assay by flow cytometry; assay type: cell-based, human
Method in brief: as §3

KG1a [15] = assay: NucView caspase 3 activity assay by flow cytometry; assay type: cell-based, human; conditions: 24 h
Method in brief: as §3

non-tumor cells (CD34+) [16] = assay: NucView caspase 3 activity assay by flow cytometry; assay type: cell-based; conditions: 24 h
CCRF-CEM [17] = assay: Hoechst 33342 nuclear morphological analysis of apoptosis; assay type: cell-based; conditions: Homo sapiens, 24 h, read-out: AP50 (50% induction of apoptosis), Hoechst 33342 staining (Hoe)
Method in brief: (§4)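 Seeded at 0.5 x 10⁶ cells/well in 12-well plates and treated 24 h. Cells were pelleted (400 g, 5 min, 4 °C), washed in PBS, fixed in 4% paraformaldehyde, cytospun, air-dried, then stained with 10 μg/ml Hoechst 33342 for 10 min in the dark. Fluorescence microscopy: 200 cells counted, scored by condensed/intense nuclei, shrinkage, blebbing and apoptotic bodies. % apoptotic nuclei calculated. AP50 = concentration giving 50% apoptotic cells.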

K562 [18] = assay: as above; assay type: cell-based; conditions: Homo sapiens, K562, 24 h, read-out: AP50 (50% induction of apoptosis), Hoechst 33342 staining (Hoe)
Method in brief: as §4

U937 [19] = assay: as above; assay type: cell-based; conditions: Homo sapiens, U-937, 24 h, read-out: AP50 (50% induction of apoptosis), Hoechst 33342 staining (Hoe)
Method in brief: as §4

non-tumor cells (CD34+) [20] = assay: Hoechst 33342 nuclear morphological analysis of apoptosis; assay type: cell-based; conditions: 24 h, read-out: AP50 (50% induction of apoptosis), Hoechst 33342 staining (Hoe)
Method in brief: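 CD34+ cells treated 24 h across the IC25–IC50 range, then pelleted (400 g, 4 °C) and fixed in 4% paraformaldehyde/PBS. Cytospins were air-dried and stained with 10 μg/ml Hoechst 33342 for 10 min in the dark, then viewed by fluorescence microscopy. 200 cells were scored per sample as % apoptotic nuclei (shrinkage, blebbing, chromatin condensation, apoptotic bodies). AP50 = concentration giving 50% apoptosis.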

- EC50 (CCRF-CEM [11]; Homo sapiens, read-out: AP50 (50% induction of apoptosis), Caspase 3 activity assay (C3)): > 500 µM
- EC50 (MOLT-3 [12]; Homo sapiens, MOLT-3, 24 h, read-out: AP50 (50% induction of apoptosis), Caspase 3 activity assay (C3)): 350 µM
- EC50 (HL60; Homo sapiens, HL-60, 24 h, read-out: AP50 (50% induction of apoptosis), Caspase 3 activity assay (C3)): 40 µM
- EC50 (THP-1 [13]; Homo sapiens, THP-1, 24 h, read-out: AP50 (50% induction of apoptosis), Caspase 3 activity assay (C3)): > 500 µM
- EC50 (K562 [14]; Homo sapiens, K562, 24 h, read-out: AP50 (50% induction of apoptosis), Caspase 3 activity assay (C3)): > 500 µM
- EC50 (KG1a [15]; Homo sapiens, KG-1a, read-out: AP50 (50% induction of apoptosis), Caspase 3 activity assay (C3)): > 500 µM
- EC50 (CCRF-CEM [17]): 200 µM
- EC50 (K562 [18]): 460 µM
- EC50 (U937 [19]): 225 µM
SMILES: C(=C\c1ccccc1)/c1ccccc1 [Trans-Stilbene, Trans-stilbene]
- The lowest dose of polyphenols at which there was a significant inhibition of cell proliferation compared to the vehicle control (JURKAT): 50 µM
- The lowest dose of polyphenols at which there was a significant inhibition of cell proliferation compared to the vehicle control (MOLT-3 [1]): 50 µM
- The lowest dose of polyphenols at which there was a significant inhibition of cell proliferation compared to the vehicle control (THP-1 [2]): 250 µM
- The lowest dose of polyphenols at which there was a significant inhibition of cell proliferation compared to the vehicle control (K562 [3]): 50 µM
- IC50 (KG1a [4]; Homo sapiens, KG-1a, read-out: IC50 (50% inhibition of cellular proliferation)): 250 µM
- The lowest dose of polyphenols at which there was a significant inhibition of cell proliferation compared to the vehicle control (KG1a [4]; KG1a, doses 0, 2, 10, 50, 250, 500 µM, p<0.05): 50 µM
- The lowest dose of polyphenols at which there was a significant inhibition of cell proliferation compared to the vehicle control (U937 [5]): 50 µM
- IC50 ([6]; read-out: IC50 (50% inhibition of cellular proliferation), CD34+ non-tumour control cells, 24 h treatment): 500 µM
- The lowest dose of polyphenols at which there was a significant inhibition of cell proliferation compared to the vehicle control ([6]; CD34+ non-tumour control cells, doses 0, 2, 10, 50, 250, 500 µM, p<0.05): 250 µM
- Percentage of cells in G0/G1 phase of cell cycle (significant accumulation) (CCRF-CEM [7]): G0/G1 =49.1%
- Percentage of cells in G0/G1 phase of cell cycle (significant accumulation) (THP-1 [8]): G0/G1 =53%
- Percentage of cells in G2/M phase of cell cycle (significant accumulation) (K562 [9]): G2/M =24.5%
- Cell cycle arrest in non-tumour control cells [10]: No Arrest ≤500µM
- The lowest dose of polyphenols at which there was a significant induction of apoptosis compared to the vehicle control (CCRF-CEM [11]; caspase 3 activity, p<0.05): 50 µM
- The lowest dose of polyphenols at which there was a significant induction of apoptosis compared to the vehicle control (MOLT-3 [12]; MOLT-3, caspase 3 activity, 24 h, p<0.05): 50 µM
- The lowest dose of polyphenols at which there was a significant induction of apoptosis compared to the vehicle control (HL60; HL60, caspase 3 activity, 24 h, p<0.05): 50 µM
- The lowest dose of polyphenols at which there was a significant induction of apoptosis compared to the vehicle control (THP-1 [13]; THP-1, caspase 3 activity, 24 h, p<0.05): 250 µM
- The lowest dose of polyphenols at which there was a significant induction of apoptosis compared to the vehicle control (K562 [14]; K562, caspase 3 activity, 24 h, p<0.05): 50 µM
- The lowest dose of polyphenols at which there was a significant induction of apoptosis compared to the vehicle control (KG1a [15]; KG1a, caspase 3 activity, p<0.05): 50 µM
- EC50 (non-tumor cells (CD34+) [16]; read-out: AP50 (50% induction of apoptosis), Caspase 3 activity assay (C3)): > 500 µM
- The lowest dose of polyphenols at which there was a significant induction of apoptosis compared to the vehicle control (non-tumor cells (CD34+) [16]; CD34+ non-tumour control cells, caspase 3 activity, p<0.05): 250 µM
- EC50 (non-tumor cells (CD34+) [20]): > 500 µM
